Measured values from ChEMBL document CHEMBL1148082, “Cucurbitacins, cell adhesion inhibitors from Conobea scoparioides” (J Nat Prod, 1994).
Activity calls are given as the source filed them. No cut-off for these calls is given here.

How the values were obtained:
[1] = species on record: Homo sapiens; experiment: Inhibition of actin polymerization in fMLP-stimulated human neutrophils assessed as positive fluorescence signal at 10 uM
How it was run: (§1)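 Human peripheral blood neutrophils were preincubated with compound for 45 min at 37° in PBS with Ca²⁺/Mg²⁺ and 10% fetal calf serum. They were then stimulated with fMLP (1 × 10⁻⁸ M final) for 1 min at 37°. Cells were fixed and permeabilized for at least 30 min at room temperature in 3% paraformaldehyde with lysophosphatidylcholine (12.5 µg/ml), pH 7.6. They were then stained with NBD-phalloidin for 15 min at 37° and analysed by flow cytometry (ex 488, em 530 nm). The value is the percent of cells with fluorescence above background.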

[2] = species on record: Homo sapiens; experiment: Inhibition of actin polymerization in fMLP-stimulated human neutrophils assessed as positive fluorescence signal at 1 uM; how it was run: as §1
[3] = system: JY; experiment: Cytotoxicity against human JY cells assessed as inhibition of thymidine uptake at 0.3 uM by scintillation counting; type: functional
How it was run: (§2)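 PKH26-stained JY cells were held at 37° with compound (0.3, 1.0, 3.3 or 50 μM) for 24 h and pulsed with tritiated thymidine during the last 5 h. Uptake was counted by scintillation and expressed as % inhibition.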

[4] = system: JY; experiment: Cytotoxicity against human JY cells assessed as inhibition of thymidine uptake at 1 uM by scintillation counting; type: functional; how it was run: as §2
[5] = system: JY; experiment: Cytotoxicity against human JY cells assessed as inhibition of thymidine uptake at 3.3 uM by scintillation counting; type: functional; how it was run: as §2
[6] = species on record: Homo sapiens; experiment: Inhibition of actin polymerization in fMLP-stimulated human neutrophils assessed as positive fluorescence signal at 3.3 uM; how it was run: as §1
[7] = species on record: Homo sapiens; experiment: Inhibition of actin polymerization in fMLP-stimulated human neutrophils assessed as positive fluorescence signal at 0.33 uM; how it was run: as §1
[8] = system: JY; experiment: Cytotoxicity against human JY cells assessed as inhibition of thymidine uptake up to 5 hrs; type: functional, cell-based
How it was run: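 Proliferation assay in PKH26-stained JY cells exposed to test compounds at 37° for 5 h, with a tritiated thymidine pulse over the final 5 h. Thymidine uptake was quantitated by scintillation counting.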

[9] = system: JY; experiment: Cytotoxicity against human JY cells after 48 hrs by MTT assay; type: functional, cell-based
How it was run: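 PKH26-stained JY cells incubated at 37° with test compounds for 48 h. MTT added for the last 4 h. Cells and formazan crystals were solubilized, and colour was read on an ELISA plate reader.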

[10] = system: JY; experiment: Cytotoxicity against human JY cells up to 45 mins; type: functional, cell-based
How it was run: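 Washout format: stained JY cells were treated with compounds for 45 min, matching the adhesion assay length, then washed extensively. Cells were then either incubated 24 h with a tritiated thymidine pulse in the last 5 h and scintillation counting, or run in the 48-h MTT assay.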

[11] = system: JY; experiment: Effect on cell activation in human JY cells assessed as inhibition of Ca2+ flux; type: functional, cell-based
[12] = target: Protein kinase C (PKC) (Homo sapiens) (UniProt O94806+P41743+P17252+P05129+Q05655+P05771+Q05513+Q02156+P24723+Q15139+Q04759); experiment: Inhibition of PKC in human JY cells; type: cell-based
[13] = system: JY; experiment: Cytotoxicity against human JY cells assessed as inhibition of thymidine uptake at 50 uM by scintillation counting; type: functional; how it was run: as §2

Q: Which results are given for `C=C1[C@@H](C)[C@H]2[C@H](Cc3ccccc3)NC(=O)[C@]23OC(=O)/C=C/[C@H](O)CCC[C@@H](C)C/C=C/[C@H]3[C@@H]1O`?
A: inhibition [1]: 4.2%; inhibition [2]: 45.5%

Q: For `CC(=O)OC(C)(C)/C=C/C(=O)[C@](C)(O)[C@H]1[C@H](O)C[C@@]2(C)[C@@H]3CC=C4[C@H](C[C@H](O)C(=O)C4(C)C)[C@]3(C)C(=O)C[C@]12C` [CUCURBITACIN B], which inhibition at 0.3 µM [3] is on record?
A: 39%

Q: And the inhibition at 1 µM [4]?
A: 63%

Q: What about the inhibition at 3.3 µM [5] of the same compound?
A: 71%

Q: And the inhibition [2]?
A: 19.5%

Q: And the inhibition [6]?
A: 9.6%

Q: And the inhibition [7]?
A: 29.8%

Q: `CC(C)(O)/C=C/C(=O)[C@](C)(O)[C@H]1[C@H](O)C[C@@]2(C)[C@@H]3CC=C4[C@@H](C[C@H](O)C(=O)C4(C)C)[C@]3(C)C(=O)C[C@]12C` [CUCURBITACIN D] was tested. Which inhibition at 0.3 µM [3] did it give?
A: 12%

Q: What about the inhibition at 1 µM [4] of the same compound?
A: 45%

Q: What about the inhibition at 3.3 µM [5] of the same compound?
A: 58%

Q: What about the inhibition [2] of the same compound?
A: 64.6%

Q: And the inhibition [6]?
A: 24.3%

Q: What about the inhibition [7] of the same compound?
A: 75.2%

Q: With `CC(=O)OC(C)(C)/C=C/C(=O)[C@](C)(O)[C@H]1[C@H](O)C[C@@]2(C)[C@@H]3CC=C4[C@@H](C=C(O)C(=O)C4(C)C)[C@]3(C)C(=O)C[C@]12C` [CUCURBITACIN E] as the compound, how does the inhibition at 0.3 µM [3] read?
A: 19%

Q: What about the inhibition at 1 µM [4] of the same compound?
A: 60%

Q: And the inhibition at 3.3 µM [5]?
A: 68%

Q: What about the Activity [8] of the same compound?
A: inactive

Q: What about the Activity [9] of the same compound?
A: Active

Q: What about the Activity [10] of the same compound?
A: Toxic

Q: And the inhibition [2]?
A: 24.7%

Q: What about the inhibition [6] of the same compound?
A: 3.8%

Q: What about the inhibition [7] of the same compound?
A: 21.5%

Q: What about the Activity [11] of the same compound?
A: inactive

Q: And the Activity [12]?
A: inactive

Q: With `CC(C)(O)/C=C/C(=O)[C@](C)(O)[C@H]1[C@H](O)C[C@@]2(C)[C@@H]3CC=C4[C@@H](C=C(O)C(=O)C4(C)C)[C@]3(C)C(=O)C[C@]12C` [CUCURBITACIN I] as the compound, how does the inhibition at 0.3 µM [3] read?
A: 34%

Q: What about the inhibition at 1 µM [4] of the same compound?
A: 63%

Q: What about the inhibition at 3.3 µM [5] of the same compound?
A: 58%

Q: What about the inhibition [2] of the same compound?
A: 15.3%

Q: What about the inhibition [6] of the same compound?
A: 20.5%

Q: What about the inhibition [7] of the same compound?
A: 60.5%

Q: And the Activity [11]?
A: inactive

Q: And the Activity [12]?
A: inactive

Q: With `CC(C)(O)CCC(=O)[C@@](C)(O)C1[C@H](O)C[C@@]2(C)[C@@H]3CC=C4C(C=C(O)C(=O)C4(C)C)[C@]3(C)C(=O)C[C@]12C` (stereo partly specified) [CUCURBITACIN L] as the compound, how does the inhibition at 50 µM [13] read?
A: 69%

Q: And the inhibition [2]?
A: 79.2%

Q: And the inhibition [6]?
A: 77.7%

Q: And the inhibition [7]?
A: 86.2%

Q: How did the inhibition at 0.3 µM [3] turn out when `CC(C)(O)CCC(=O)[C@](C)(O)[C@H]1[C@H](O)C[C@@]2(C)[C@@H]3CC=C4[C@@H](C[C@H](O)C(=O)C4(C)C)[C@]3(C)C(=O)C[C@]12C` [CUCURBITACIN R] was run?
A: 20%

Q: And the inhibition at 1 µM [4]?
A: 22%

Q: And the inhibition at 3.3 µM [5]?
A: 7%

Q: What about the inhibition at 50 µM [13] of the same compound?
A: 74%

Q: And the inhibition [2]?
A: 82.8%

Q: And the inhibition [6]?
A: 86%

Q: And the inhibition [7]?
A: 79.2%

Q: And the Activity [11]?
A: inactive

Q: What about the Activity [12] of the same compound?
A: inactive
